The campaign covered roughly 360,000 compounds. About 890 (0.25%) were called active. For the sample, actives were picked, then their nearest neighbours and some compounds at random. A number with no mark means an inactive call.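 How the source made its calls: active means inhibition at 20 µM, scaled per plate between control wells, above about 37% (limit read from the data); inactive means the rest.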
Each compound was assayed against Tyrosine-protein phosphatase non-receptor type 5 (Homo sapiens) (UniProt P54829) (assay: STEP phosphatase inhibitors, primary screen, biochemical, fluorescence intensity, uHTS (AID 588621;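 further: 0% = DMSO with enzyme and substrate and 100% = substrate only without enzyme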)). Settings: recombinant STEP, OMFP fluorogenic substrate, at 20 µM, stronger effect = higher value.
Tyrosine-protein phosphatase non-receptor type 5 (Homo sapiens), sequence (P54829 whole entry, looked up): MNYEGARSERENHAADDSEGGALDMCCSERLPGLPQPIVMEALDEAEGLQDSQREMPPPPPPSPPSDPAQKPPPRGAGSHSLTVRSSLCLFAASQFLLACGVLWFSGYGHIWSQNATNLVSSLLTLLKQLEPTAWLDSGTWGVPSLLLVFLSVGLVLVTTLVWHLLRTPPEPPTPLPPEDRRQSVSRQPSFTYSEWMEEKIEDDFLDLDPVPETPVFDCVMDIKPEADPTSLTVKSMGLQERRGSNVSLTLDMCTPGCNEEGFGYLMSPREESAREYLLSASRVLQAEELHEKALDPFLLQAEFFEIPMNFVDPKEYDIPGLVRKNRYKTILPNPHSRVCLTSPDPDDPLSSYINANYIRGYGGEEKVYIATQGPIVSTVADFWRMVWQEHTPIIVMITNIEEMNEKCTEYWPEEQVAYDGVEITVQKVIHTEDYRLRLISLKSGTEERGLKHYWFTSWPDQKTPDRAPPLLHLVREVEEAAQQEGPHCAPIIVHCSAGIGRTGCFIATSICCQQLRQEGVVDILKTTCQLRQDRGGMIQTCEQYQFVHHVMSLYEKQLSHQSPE
Procedure, shortened: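 Measure: Control-normalized % inhibition with plate pattern correction | Test system: STEP phosphatase, cell-free reaction | Medium: pH 6.0 Bis-Tris with DTT and Tween 20 | Technique: Fluorescence, 480/540 nm | Times: Reaction 20 min, ambient temperature | Doses: Single compound dose of 20 µM, 1% DMSO final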
Compound `Cc1cc(C)cc(C(=O)OCC(=O)NCCNC(=O)COC(=O)c2cc(C)cc(C)c2)c1` has an inhibition of 1%. `Nc1cc(=O)c2[nH]cnc2[nH]1` gave an inhibition of -4.7%. `COc1cc(/C=C/C(=O)OCC(=O)N2CCOCC2)ccc1OCC#N` was tested, and the inhibition was 1.1%. Compound `CCCCC[C@@H]1C=C(C(=O)O)[C@H](c2ccc(C#N)cc2)N1S(=O)(=O)c1ccc(C)cc1` has an inhibition of -1.7%. With `Cc1ccc(S(=O)(=O)N2CCN(C(=O)CCC(=O)NC3CCCc4ccccc43)CC2)cc1` (stereo unspecified) the inhibition was -4.5%. Work on `Cc1ccc(NC2=C(Cl)C(=O)OC2OC(=O)c2ccccc2C)cc1` (stereo unspecified) yielded an inhibition of -1.2%. With `CCc1ccc(NC(=O)CS(=O)CC(=O)N2CCN(c3ccccc3F)CC2)cc1` (stereo unspecified) the inhibition was 2.2%. With `CCOC(=O)C1CCN(c2c(Nc3cc(C)cc(C)c3)c(=O)c2=O)CC1` the inhibition was -2.8%. With `O=C(CCc1ccccc1)Nc1ccc(NC(=O)C2CC2)nc1` the inhibition was -2.6%. In the case of `C/C(=N\Nc1ccc(S(N)(=O)=O)cc1[N+](=O)[O-])c1cccs1`, the inhibition was 97.5% (active). In the case of `CC(C)(C)NC(=O)CSC(=Nc1ccccc1F)NC#N`, the inhibition was -0.7%. Compound `CCOCCCNc1c(CC)c(C)c(C#N)c2nc3ccccc3n12` has an inhibition of -1%. `CCOc1ccc(NC(=S)N2CCCCCC2)cc1` gave an inhibition of -2.3%. For `CN(C(=O)COC(=O)c1cc(-c2ccco2)nc2ccccc12)C1CCS(=O)(=O)C1` (stereo unspecified), the inhibition was 64.5% (active). With `CCc1c(C)sc(NC(=O)OC)c1C(=O)N1CCOCC1` the inhibition was 10.1%. In the case of `CCCS(=O)(=O)N1CCCC(C(=O)NCc2ccco2)C1` (stereo unspecified), the inhibition was 53.8% (active). With `CC(C)(C)OC(=O)NCCCCCC(=O)N/N=C/c1coc2ccccc2c1=O` the inhibition was -1.9%. Work on `Cc1cc(-c2nnc(SCC(=O)Nc3ccc(F)cc3)n2N)n[nH]1` yielded an inhibition of -1.1%. `O=C(CSc1nnc(COc2ccc(Cl)cc2)n1Cc1ccco1)N1CCNC1=O` was tested, and the inhibition was -4.2%. `CCc1ccccc1NC(=O)CN1CCN(C(=O)c2cc(C3CC3)nn2-c2ccccc2)CC1` was tested, and the inhibition was -3.2%. For `CCOc1nnc(C)c2c(C)n(-c3cccc(Cl)c3)nc12`, the inhibition was -2.6%.

Reference: PubChem BioAssay AID588621 (Sanford-Burnham Center for Chemical Genomics, 2011)
